Measured values as given in ChEMBL document CHEMBL2380245, “Synthesis and evaluation of 2,3-dinorprostaglandins: Dinor-PGD1 and 13-epi-dinor-PGD1 are peroxisome proliferator-activated receptor α/γ dual agonists” (Bioorg Med Chem Lett, 2013).
Activity calls are given as the source filed them.

How the values were obtained:
Format in all cases: cell-based
[1] = biological target: T1, Peroxisome proliferator-activated receptor alpha (Homo sapiens) (UniProt Q07869); assay: Agonist activity at PPARalpha (unknown origin) transfected in HEK293 cells at 10 uM by luciferase reporter gene assay
T1 sequence (whole entry): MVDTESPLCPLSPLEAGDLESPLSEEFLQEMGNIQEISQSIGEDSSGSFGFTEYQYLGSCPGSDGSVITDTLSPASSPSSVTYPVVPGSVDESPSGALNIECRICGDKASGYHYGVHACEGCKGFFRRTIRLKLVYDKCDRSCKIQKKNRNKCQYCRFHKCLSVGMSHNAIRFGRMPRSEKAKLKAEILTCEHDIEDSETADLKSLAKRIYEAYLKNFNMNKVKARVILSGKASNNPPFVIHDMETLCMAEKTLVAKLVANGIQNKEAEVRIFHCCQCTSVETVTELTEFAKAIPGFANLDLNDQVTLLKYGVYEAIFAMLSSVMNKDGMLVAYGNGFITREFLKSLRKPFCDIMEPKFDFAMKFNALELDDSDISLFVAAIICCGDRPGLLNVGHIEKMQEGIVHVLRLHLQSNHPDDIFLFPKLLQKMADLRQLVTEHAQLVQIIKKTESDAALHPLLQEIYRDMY
Procedure, shortened: (§1)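 Luciferase PPAR reporter assay in transfected HEK293 cells, run following a previously reported protocol. Each receptor was tested alongside a subtype-selective reference agonist as control: PPARα at 10 µM, PPARδ at 100 nM and PPARγ at 10 µM.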

[2] = biological target: T1, Peroxisome proliferator-activated receptor alpha (Homo sapiens); assay: Agonist activity at PPARalpha (unknown origin) transfected in HEK293 cells at 1 to 30 uM by luciferase reporter gene assay
[3] = biological target: T2, Peroxisome proliferator-activated receptor delta (Homo sapiens) (UniProt Q03181); assay: Agonist activity at PPARdelta (unknown origin) transfected in HEK293 cells at 10 uM by luciferase reporter gene assay
T2 sequence (whole entry): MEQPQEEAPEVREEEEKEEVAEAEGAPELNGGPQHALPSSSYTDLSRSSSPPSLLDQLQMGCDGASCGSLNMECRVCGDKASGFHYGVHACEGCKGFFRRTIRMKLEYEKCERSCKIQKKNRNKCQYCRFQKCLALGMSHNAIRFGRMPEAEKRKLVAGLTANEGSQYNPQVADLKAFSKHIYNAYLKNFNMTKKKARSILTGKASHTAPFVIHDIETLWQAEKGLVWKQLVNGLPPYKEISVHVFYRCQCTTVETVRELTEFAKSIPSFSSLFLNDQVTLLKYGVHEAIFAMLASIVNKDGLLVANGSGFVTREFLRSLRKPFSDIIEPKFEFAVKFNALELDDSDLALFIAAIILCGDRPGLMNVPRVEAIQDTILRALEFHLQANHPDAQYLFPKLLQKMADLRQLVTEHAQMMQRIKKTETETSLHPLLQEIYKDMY

[4] = biological target: T3, Peroxisome proliferator-activated receptor gamma (Homo sapiens) (UniProt P37231); assay: Agonist activity at PPARgamma (unknown origin) transfected in HEK293 cells at 1 to 30 uM by luciferase reporter gene assay
T3 sequence (whole entry): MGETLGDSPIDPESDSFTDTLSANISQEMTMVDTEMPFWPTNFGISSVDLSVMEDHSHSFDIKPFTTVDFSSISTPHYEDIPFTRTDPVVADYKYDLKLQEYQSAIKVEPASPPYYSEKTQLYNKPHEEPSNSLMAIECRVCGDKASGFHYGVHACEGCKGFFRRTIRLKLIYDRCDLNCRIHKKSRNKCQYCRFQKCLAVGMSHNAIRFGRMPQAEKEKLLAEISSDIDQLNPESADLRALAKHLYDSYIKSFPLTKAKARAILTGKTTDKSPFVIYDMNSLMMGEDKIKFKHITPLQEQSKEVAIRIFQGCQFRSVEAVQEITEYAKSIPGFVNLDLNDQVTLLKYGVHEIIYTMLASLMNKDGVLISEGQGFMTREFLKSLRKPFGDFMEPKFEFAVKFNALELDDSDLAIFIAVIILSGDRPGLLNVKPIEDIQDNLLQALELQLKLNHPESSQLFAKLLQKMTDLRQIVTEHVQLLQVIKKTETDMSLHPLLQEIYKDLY

[5] = biological target: T3, Peroxisome proliferator-activated receptor gamma (Homo sapiens); assay: Agonist activity at PPARgamma (unknown origin) transfected in HEK293 cells at 10 uM by luciferase reporter gene assay; procedure, shortened: as §1

Measured: Activity

CCCCC[C@H](O)/C=C/[C@H]1C(=O)C[C@H](O)[C@@H]1C/C=C\CCCC(=O)O
active: [1] | [2] | [3] | [4] | [5]

CC1(COc2ccc(CC3SC(=O)NC3=O)cc2)CCCCC1 (stereo not given)
active: [1] | [3] | [5]

CCCCC/C=C/C=C1/C(=O)C=C[C@@H]1CCCCC(=O)O
active: [1] | [3] | [5]

CC(C)(Oc1ccc(C(=O)c2ccc(Cl)cc2)cc1)C(=O)O
active: [1] | [3] | [5]

CCCCC[C@@H](O)/C=C/[C@H]1C(=O)C[C@H](O)[C@@H]1CCCCC(=O)O
active: [1] | [2] | [4]

CCCCC[C@H](O)/C=C/[C@H]1C(=O)C[C@H](O)[C@@H]1CCCCC(=O)O
active: [1] | [2] | [4]
